In brackets after ≈: the same amount, converted by molar mass.
Key:
Plasmodium falciparum [1] = assay: Ratio of EC50 for chloroquine-resistant Plasmodium falciparum K1 infected in human erythrocytes to EC50 for chloroquine-sensitive Plasmodium falciparum 3D7 infected in human erythrocytes; format: functional
[2] = Solubility of the compound at pH 7.4 after 18 hrs by UV spectroscopic analysis; format: physicochemical; conditions: buffer
Summary of the method: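 Kinetic solubility. A 10 mM stock is diluted 1:100 into PBS pH 7.4 and incubated 18 h at room temperature, then filtered; the filtrate is mixed 1:1 with 1-propanol. UV spectrum (250–500 nm) compared by AUC with a 1-propanol/PBS reference. Single experiment in triplicate.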

[3] = Dissociation constant, pKa of the compound; format: physicochemical
[4] = Ratio of EC50 for human HepG2 cells to EC50 for Plasmodium falciparum 3D7 infected in human erythrocytes
[5] = Ratio of EC50 for human HepG2 cells to EC50 for Plasmodium falciparum K1 infected in human erythrocytes
Plasmodium falciparum [6] = assay: Antimalarial activity against chloroquine-sensitive Plasmodium falciparum 3D7 infected in human erythrocytes assessed as reduction in parasitemia after 72 hrs by spectrophotometry; format: functional, organism-based; conditions: 3D7, 72 h
[7] = Permeability of the compound at pH 7.4 after 30 mins by PAMPA; format: ADME; conditions: read-out: permeability
Summary of the method: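 PAMPA at pH 7.4. A 10 mM DMSO stock is diluted into system solution buffer; its UV spectrum serves as reference. Membrane painted with GIT lipid, acceptor chamber holds acceptor solution buffer. Sandwich stirred for 30 min, aqueous boundary layer set to 40. Donor and acceptor UV spectra read at 250–500 nm. Permeability coefficient from the AUCs of reference, donor and acceptor. Single experiment in triplicate.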

HepG2 = assay: Cytotoxicity against human HepG2 cells assessed as intracellular ATP level after 72 hrs by Celltiter-Glo luminescent assay; format: cell-based; conditions: HepG2, 72 h
Plasmodium falciparum [8] = assay: Antimalarial activity against chloroquine-resistant Plasmodium falciparum K1 infected in human erythrocytes assessed as reduction in parasitemia after 72 hrs by spectrophotometry; format: functional, organism-based; conditions: K1, 72 h

COc1cccc(CNCCCNc2ccnc3cc(Cc4ccc(C#N)cc4)ccc23)c1O
Ratio EC50 (Plasmodium falciparum [1]): 514 | solubility at 18 h [2]: 4.2 µM (≈ 1.9 µg/mL) | pKa [3]: 9.47 | Ratio EC50 [4]: 674.8 | Ratio EC50 [5]: 1.3 | EC50 (Plasmodium falciparum [6]): 11 nM | Papp at 0.5 h [7]: 23 ×10⁻⁶ cm/s | EC50 (HepG2): 7150 nM | EC50 (Plasmodium falciparum [8]): 5440 nM

COc1ccc(F)cc1CNCCCNc1ccnc2cc(Cc3ccccc3)ccc12
Ratio EC50 (Plasmodium falciparum [1]): 129.5 | solubility at 18 h [2]: 4.2 µM (≈ 1.8 µg/mL) | pKa [3]: 9.47 | Ratio EC50 [4]: 726.7 | Ratio EC50 [5]: 5.6 | EC50 (Plasmodium falciparum [6]): 11 nM | Papp at 0.5 h [7]: 23 ×10⁻⁶ cm/s | EC50 (HepG2): 7990 nM | EC50 (Plasmodium falciparum [8]): 1420 nM

COc1cccc(CNCCCNc2ccnc3cc(Cc4ccc(F)cc4Cl)ccc23)c1O
Ratio EC50 (Plasmodium falciparum [1]): 404.4 | solubility at 18 h [2]: 4.2 µM (≈ 2.02 µg/mL) | pKa [3]: 9.47 | Ratio EC50 [4]: 185.4 | Ratio EC50 [5]: 0.5 | EC50 (Plasmodium falciparum [6]): 13 nM | Papp at 0.5 h [7]: 23 ×10⁻⁶ cm/s | EC50 (HepG2): 2350 nM | EC50 (Plasmodium falciparum [8]): 5140 nM

c1ccc(CCc2ccc3c(NCCCNCc4ccc5c(c4)OCO5)ccnc3c2)cc1
Ratio EC50 (Plasmodium falciparum [1]): 117.1 | solubility at 18 h [2]: 4.2 µM (≈ 1.85 µg/mL) | pKa [3]: 9.47 | Ratio EC50 [4]: 380.3 | Ratio EC50 [5]: 3.2 | EC50 (Plasmodium falciparum [6]): 13 nM | Papp at 0.5 h [7]: 23 ×10⁻⁶ cm/s | EC50 (HepG2): 4980 nM | EC50 (Plasmodium falciparum [8]): 1530 nM

COc1cccc(CNCCCNc2ccnc3cc(Cc4ccc(F)cc4)ccc23)c1O
Ratio EC50 (Plasmodium falciparum [1]): 473.5 | solubility at 18 h [2]: 4.2 µM (≈ 1.87 µg/mL) | pKa [3]: 9.47 | Ratio EC50 [4]: 316.6 | Ratio EC50 [5]: 0.7 | EC50 (Plasmodium falciparum [6]): 15 nM | Papp at 0.5 h [7]: 23 ×10⁻⁶ cm/s | EC50 (HepG2): 4780 nM | EC50 (Plasmodium falciparum [8]): 7150 nM

COc1cccc(CNCCCNc2ccnc3cc(CCc4ccccc4)ccc23)c1O
Ratio EC50 (Plasmodium falciparum [1]): 324.5 | solubility at 18 h [2]: 4.2 µM (≈ 1.85 µg/mL) | pKa [3]: 9.47 | Ratio EC50 [4]: 400 | Ratio EC50 [5]: 1.2 | EC50 (Plasmodium falciparum [6]): 17 nM | Papp at 0.5 h [7]: 23 ×10⁻⁶ cm/s | EC50 (HepG2): 6800 nM | EC50 (Plasmodium falciparum [8]): 5520 nM

COc1cccc(CNCCCNc2ccnc3cc(Cc4ccccc4)ccc23)c1O
Ratio EC50 (Plasmodium falciparum [1]): 400.6 | solubility at 18 h [2]: 4.2 µM (≈ 1.8 µg/mL) | pKa [3]: 9.47 | Ratio EC50 [4]: 328.6 | Ratio EC50 [5]: 0.8 | EC50 (Plasmodium falciparum [6]): 17 nM | Papp at 0.5 h [7]: 23 ×10⁻⁶ cm/s | EC50 (HepG2): 5720 nM | EC50 (Plasmodium falciparum [8]): 6970 nM

COc1cccc(CNCCCNc2ccnc3cc(C4CCCCC4)ccc23)c1O
Ratio EC50 (Plasmodium falciparum [1]): 864.9 | solubility at 18 h [2]: 4.2 µM (≈ 1.76 µg/mL) | pKa [3]: 9.47 | Ratio EC50 [4]: 58.1 | Ratio EC50 [5]: 0.1 | EC50 (Plasmodium falciparum [6]): 19 nM | Papp at 0.5 h [7]: 23 ×10⁻⁶ cm/s | EC50 (HepG2): 1080 nM | EC50 (Plasmodium falciparum [8]): 16000 nM

Fc1ccc(Cc2ccc3c(NCCCNCc4ccco4)ccnc3c2)c(Cl)c1
Ratio EC50 (Plasmodium falciparum [1]): 62.1 | solubility at 18 h [2]: 4.2 µM (≈ 1.78 µg/mL) | pKa [3]: 9.47 | Ratio EC50 [4]: 290.8 | Ratio EC50 [5]: 4.7 | EC50 (Plasmodium falciparum [6]): 20 nM | Papp at 0.5 h [7]: 23 ×10⁻⁶ cm/s | EC50 (HepG2): 5730 nM | EC50 (Plasmodium falciparum [8]): 1220 nM

COc1cccc(CNCCCNc2ccnc3cc(CC(C)C)ccc23)c1O
Ratio EC50 (Plasmodium falciparum [1]): 402.5 | solubility at 18 h [2]: 4.2 µM (≈ 1.65 µg/mL) | pKa [3]: 9.47 | Ratio EC50 [4]: 144.5 | Ratio EC50 [5]: 0.4 | EC50 (Plasmodium falciparum [6]): 20 nM | Papp at 0.5 h [7]: 23 ×10⁻⁶ cm/s | EC50 (HepG2): 2920 nM | EC50 (Plasmodium falciparum [8]): 8130 nM

COc1cccc(CNCCCNc2ccnc3cc(CCC(C)C)ccc23)c1O
Ratio EC50 (Plasmodium falciparum [1]): 365.3 | solubility at 18 h [2]: 4.2 µM (≈ 1.71 µg/mL) | pKa [3]: 9.47 | Ratio EC50 [4]: 245.9 | Ratio EC50 [5]: 0.7 | EC50 (Plasmodium falciparum [6]): 22 nM | Papp at 0.5 h [7]: 23 ×10⁻⁶ cm/s | EC50 (HepG2): 5390 nM | EC50 (Plasmodium falciparum [8]): 8000 nM

N#Cc1ccc(Cc2ccc3c(NCCCNCc4ccc5c(c4)OCO5)ccnc3c2)cc1
Ratio EC50 (Plasmodium falciparum [1]): 136.4 | solubility at 18 h [2]: 4.2 µM (≈ 1.89 µg/mL) | pKa [3]: 9.47 | Ratio EC50 [4]: 270.2 | Ratio EC50 [5]: 2 | EC50 (Plasmodium falciparum [6]): 23 nM | Papp at 0.5 h [7]: 23 ×10⁻⁶ cm/s | EC50 (HepG2): 6080 nM | EC50 (Plasmodium falciparum [8]): 3070 nM

— ChEMBL document CHEMBL1833887, “Synthesis and evaluation of 7-substituted 4-aminoquinoline analogues for antimalarial activity” (J Med Chem, 2011)
